# Test results: ChEMBL document CHEMBL3627702, “Navigating CYP1A Induction and Arylhydrocarbon Receptor Agonism in Drug Discovery. A Case History with S1P1 Agonists” (J Med Chem, 2015)
# Tests used:
# CYP1A1 [1] = assay: (§1) Induction of CYP1A1 mRNA expression in rat hepatocytes at 10 uM by Taqman analysis relative to control; assay type: ADME, cell-based, Hepatocyte; conditions: read-out: FC
# Rattus norvegicus [2] = assay: Induction of Ephx1 gene expression in po dosed rat hepatic microsomes administered po QD for 7 days; assay type: organism-based, Liver; conditions: 168 h
# Summary of the method: (§2)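 Rats dosed orally once daily for 7 days at 30–300 mg/kg/day, depending on compound. Hepatic AhR-panel gene mRNA (Cyp1a, Nqo1, Ephx1) measured and expressed as fold induction versus control animals.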
# CYP1A1 [3] = assay: Induction of CYP1A1 gene expression in rat hepatic microsomes at 30 to 300 mg/kg, po QD for 7 days; assay type: ADME, organism-based, Liver; conditions: read-out: FC
# Summary of the method: (§3)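 Rats received oral doses daily for 7 days: 30 and 100 mg/kg, or 30, 100 and 300 mg/kg, depending on compound. Hepatic CYP1A1 mRNA was expressed as fold induction versus control animals.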
# CYP1A2 [4] = assay: (§4) Induction of CYP1A2 mRNA expression in rat hepatocytes at 10 uM by Taqman analysis relative to control; assay type: ADME, cell-based, Hepatocyte; conditions: read-out: FC
# Rattus norvegicus [5] = assay: Induction of Nqo1 gene expression in po dosed rat hepatic microsomes administered po QD for 7 days; assay type: organism-based, Liver; conditions: 168 h; summary of the method: as §2
# Rattus norvegicus [6] = assay: Induction of Ephx1 gene expression in rat hepatic microsomes at 30 to 300 mg/kg, po QD for 7 days; assay type: organism-based, Liver; conditions: 168 h; summary of the method: as §2
# Rattus norvegicus [7] = assay: Induction of Nqo1 gene expression in rat hepatic microsomes at 30 to 300 mg/kg, po QD for 7 days; assay type: organism-based, Liver; conditions: 168 h; summary of the method: as §2
# CYP1A2 [8] = assay: Induction of CYP1A2 mRNA expression in rat hepatic microsomes at 30 mg/kg, po QD for 7 days relative to control; assay type: ADME, organism-based, Liver; conditions: read-out: FC
# Summary of the method: (§5)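 Male rats dosed orally once daily for 7 days. Hepatic mRNA measured by Taqman and expressed as fold induction versus control animals.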
# Rattus norvegicus [9] = assay: Induction of CYP1A2 gene expression in po dosed rat hepatic microsomes administered po QD for 7 days; assay type: ADME, organism-based, Liver; conditions: 168 h; summary of the method: as §2
# Rattus norvegicus [10] = assay: Induction of CYP1A2 gene expression in rat hepatic microsomes at 30 to 300 mg/kg, po QD for 7 days; assay type: ADME, organism-based, Liver; conditions: 168 h; summary of the method: as §2
# CYP1A1 [11] = assay: Induction of CYP1A1 mRNA expression in rat hepatic microsomes at 30 mg/kg, po QD for 7 days relative to control; assay type: ADME, organism-based, Liver; conditions: read-out: FC; summary of the method: as §5
# Rattus norvegicus [12] = assay: Induction of CYP1A1 gene expression in po dosed rat hepatic microsomes administered po QD for 7 days; assay type: ADME, organism-based, Liver; conditions: 168 h; summary of the method: as §3
# [13] = Dissociation constant, pKa of the compound; assay type: physicochemical
# CYP1A2 [14] = assay: Induction of CYP1A2 mRNA expression in Sprague-Dawley rat hepatic microsomes at 30 mg/kg, po QD for 4 days relative to control; assay type: ADME, organism-based, Liver; conditions: read-out: FC
# [15] = Intrinsic clearance in human hepatocytes by LC-MS/MS analysis; conditions: read-out: CLH
# Rattus norvegicus [16] = assay: Dose normalized AUC in Sprague-Dawley rat at 30 mg/kg, po QD measured on day 4; assay type: ADME, organism-based; conditions: in vivo
# Summary of the method: (§6)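 Male CD rats (226−325 g), n = 3, given the compound once daily by oral gavage for 4 days. Vehicle was 1% (w/v) methylcellulose aq suspension at 3−6 mg/mL, dosed at 5 mL/kg (target 15−30 mg/kg). Tail vein blood was taken on days 1 and 4 up to 24 h postdose. Blood was diluted 1:1 with water, extracted by acetonitrile protein precipitation and analysed by LC−MS/MS against calibration standards in diluted blood.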
# [17] = Blood clearance in CD rat at 1 mg/kg, iv; assay type: ADME, organism-based
# Summary of the method: (§7)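 Male CD rats carried femoral vein (dosing) and jugular vein (sampling) cannulae and recovered at least 2 days. They received a 1 h iv infusion at 5 mL kg−1 h−1, target 1 mg/kg, at 0.2 mg/mL in DMSO/10% Kleptose in saline (≤5%:≥95%). pH was adjusted to 8.0 if needed and the solution filtered. Definitive studies used n = 3 in crossover; others used single animals.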
# [18] = AUC in Sprague-Dawley rat at 30 mg/kg, po QD measured on day 1; assay type: ADME, organism-based; conditions: in vivo; summary of the method: as §6
# CYP1A1 [19] = assay: Induction of CYP1A1 mRNA expression in Sprague-Dawley rat hepatic microsomes at 30 mg/kg, po QD for 4 days relative to control; assay type: ADME, organism-based, Liver; conditions: read-out: FC
# Summary of the method: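 Male CD rats (226–325 g, n = 3) were dosed by oral gavage once daily for 4 days as a 1% w/v aqueous methylcellulose suspension (3–6 mg/mL, 5 mL/kg). At the end of the study, a left lateral liver lobe section was placed in RNALater and homogenised in TRIzol. RNA was purified, DNase-treated and converted to cDNA, and Cyp1a1 was read on low-density TaqMan arrays.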
# [20] = Cmax in Sprague-Dawley rat at 30 mg/kg, po QD measured on day 4; assay type: ADME, organism-based; design: dose 30 mg/kg, route oral; conditions: in vivo; summary of the method: as §6
# [21] = Intrinsic clearance in dog hepatocytes by LC-MS/MS analysis; conditions: read-out: CLH
# [22] = Intrinsic clearance in rat hepatocytes by LC-MS/MS analysis; conditions: read-out: CLH
# [23] = Lipophilicity, log D of the compound at pH 7.4; assay type: physicochemical; conditions: buffer
# [24] = AUC in Sprague-Dawley rat at 30 mg/kg, po QD measured on day 4; assay type: ADME, organism-based; conditions: in vivo; summary of the method: as §6
# Rattus norvegicus [25] = assay: Dose normalized AUC in Sprague-Dawley rat at 30 mg/kg, po QD measured on day 1; assay type: ADME, organism-based; conditions: in vivo; summary of the method: as §6
# [26] = molecular target: Sphingosine 1-phosphate receptor 3 (Homo sapiens, UniProt Q99500); assay: Agonist activity at S1P3 receptor (unknown origin) expressed in RBL membranes assessed as GTPgammaS binding after 3 hrs; assay type: functional, cell membranes
# Sequence of Sphingosine 1-phosphate receptor 3 (Q99500 whole entry): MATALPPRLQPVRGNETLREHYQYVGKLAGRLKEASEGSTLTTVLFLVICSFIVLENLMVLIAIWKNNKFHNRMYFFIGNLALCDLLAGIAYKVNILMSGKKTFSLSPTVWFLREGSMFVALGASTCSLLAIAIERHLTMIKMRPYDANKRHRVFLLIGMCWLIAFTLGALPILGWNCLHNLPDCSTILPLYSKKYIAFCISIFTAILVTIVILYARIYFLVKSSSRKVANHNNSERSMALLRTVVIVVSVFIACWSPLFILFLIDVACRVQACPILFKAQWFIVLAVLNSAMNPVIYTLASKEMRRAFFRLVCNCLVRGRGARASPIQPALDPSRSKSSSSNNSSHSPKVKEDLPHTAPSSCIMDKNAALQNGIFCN
# Summary of the method: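 Membranes from S1P3-expressing RBL cells were sucrose-gradient purified, used at 0.44 μg/well and coupled to WGA-coated SPA beads. Buffer was 20 mM HEPES, 10 mM MgCl2, 100 mM NaCl, pH 7.4, with 2 μg/well saponin. Precoupling was 30 min on ice. GDP was present at 5 μM final.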
# [27] = Cmax in Sprague-Dawley rat at 30 mg/kg, po QD measured on day 1; assay type: ADME, organism-based; design: dose 30 mg/kg, route oral; conditions: in vivo; summary of the method: as §6
# [28] = Volume of distribution at steady state in CD rat at 1 mg/kg, iv; assay type: ADME, organism-based; conditions: in vivo, read-out: Vdss
# Summary of the method: (§8)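 Male CD rats cannulated in the femoral and jugular veins, n = 3, crossover design. Day 1: 1 h iv infusion at 1 mg/kg (0.2 mg/mL in ≤5% DMSO/≥95% 10% Kleptose in saline, 5 mL/kg/h). Day 2: oral gavage at 3 mg/kg (0.6 mg/mL in 1% methylcellulose, 5 mL/kg). Blood assayed by LC–MS/MS after acetonitrile precipitation.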
# [29] = Half life in CD rat at 1 mg/kg, iv; assay type: ADME, organism-based; conditions: in vivo; summary of the method: as §7
# [30] = molecular target: Sphingosine 1-phosphate receptor 1 (Homo sapiens, UniProt P21453); assay: Agonist activity at S1P1 receptor (unknown origin) expressed in CHO-K1 cells assessed as beta-arrestin recruitment after 60 mins by chemiluminescence assay; assay type: cell-based; conditions: in the assay text read “after 90 mins” for “after 60 mins”
# Sequence of Sphingosine 1-phosphate receptor 1 (P21453 whole entry, the tested form may be a part): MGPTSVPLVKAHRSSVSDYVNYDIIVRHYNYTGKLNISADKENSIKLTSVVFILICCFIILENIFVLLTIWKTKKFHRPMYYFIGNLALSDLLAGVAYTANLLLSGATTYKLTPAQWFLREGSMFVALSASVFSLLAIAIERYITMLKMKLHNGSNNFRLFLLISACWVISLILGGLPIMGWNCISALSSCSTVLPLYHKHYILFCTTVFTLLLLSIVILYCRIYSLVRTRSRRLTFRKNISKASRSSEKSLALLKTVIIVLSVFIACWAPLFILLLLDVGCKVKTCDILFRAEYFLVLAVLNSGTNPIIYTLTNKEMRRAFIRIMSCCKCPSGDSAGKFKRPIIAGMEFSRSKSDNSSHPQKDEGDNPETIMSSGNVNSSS
# Summary of the method: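 PathHunter CHO-K1 cells stably express S1P1 and β-arrestin 2 fused to complementing β-galactosidase fragments. Cells in pH 7.4 HEPES/NaHCO3 buffer with 0.1% pluronic and 0.1% BSA were added to DMSO compound plates at 1 × 10^4 cells/well. Incubation was 90 min at 37 °C/5% CO2, then 15 min at room temperature. Galacton Star/Emerald II detection mix was added for 60 min at room temperature, and luminescence was read.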
# [31] = Oral bioavailability in CD rat at 3 mg/kg; assay type: ADME, organism-based; conditions: in vivo; summary of the method: as §8
# Hepatocyte [32] = assay: as §1; assay type: ADME, cell-based; conditions: 10 µM
# Hepatocyte [33] = assay: as §4; assay type: ADME, cell-based; conditions: 10 µM
# Rattus norvegicus [34] = assay: Induction of CYP1A2 mRNA expression in rat hepatic microsomes at 20 mg/kg, po QD for 4 days relative to control; assay type: ADME, organism-based, Liver; conditions: microsomes, 96 h
# Summary of the method: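 Male CD rats (226–325 g), n = 3, given test compound by oral gavage once daily for 4 days. Vehicle was 1% w/v methylcellulose aqueous suspension (3–6 mg/mL, 5 mL/kg); target dose 15–30 mg/kg. Liver from the left lateral lobe was put in RNALater, then TRIzol extraction and cDNA conversion; Cyp1a analysed on low-density arrays.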
# Rattus norvegicus [35] = assay: Induction of CYP1A1 mRNA expression in rat hepatic microsomes at 20 mg/kg, po QD for 4 days relative to control; assay type: ADME, organism-based, Liver; conditions: microsomes, 96 h
# Summary of the method: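 Male CD rats, n = 3, received the compound once daily by oral gavage for 4 days in 1% methylcellulose suspension at 5 mL/kg. At necropsy a left lateral liver lobe section was stored in RNALater on ice. Tissue was TRIzol-homogenized, RNA purified, DNased and converted to cDNA. Cyp1a1 was read on low density arrays and expressed relative to control.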
compound,measurement,setting,value
CC(C)Oc1ccc(-c2nc(-c3ccc4c(c3)CCN(CCCC(=O)O)CC4)no2)cc1C#N,fold induction at 10 µM,CYP1A1 [1],3
same,Activity,Rattus norvegicus [2],Dose-dependent effect
same,fold induction at 168 h,CYP1A1 [3],10000
same,fold induction at 10 µM,CYP1A2 [4],2
same,Activity,Rattus norvegicus [5],Dose-dependent effect
same,Activity,Rattus norvegicus [6],Toxic
same,Activity,Rattus norvegicus [7],Toxic
same,fold induction at 168 h,CYP1A2 [8],2
same,Activity,Rattus norvegicus [9],Dose-dependent effect
same,Activity,Rattus norvegicus [10],Toxic
same,fold induction at 168 h,CYP1A1 [11],210
same,Activity,Rattus norvegicus [12],Dose-dependent effect
Cc1c(-c2noc(-c3ccc(OC(C)C)c(C#N)c3)n2)ccc2c1CCN(C[C@@H](O)CO)C2,pKa,[13],7.7
same,fold induction at 96 h,CYP1A2 [14],4.6
same,CLint scaled,[15],< 0.85 mL/min/kg
same,AUC/dose,Rattus norvegicus [16],15 kg·min/L
same,clearance,[17],53 mL/min/kg
same,AUC,[18],7310 ng·h/mL
same,fold induction at 96 h,CYP1A1 [19],62
same,Cmax,[20],710 ng/mL
same,CLint scaled,[21],7.1 mL/min/kg
same,CLint scaled,[22],2.1 mL/min/kg
same,logD,[23],2.16
same,AUC,[24],7000 ng·h/mL
same,AUC/dose,Rattus norvegicus [25],15 kg·min/L
same,EC50,[26],> 31600 nM
same,Cmax,[27],720 ng/mL
same,Vd,[28],6.6 L/kg
same,half-life,[29],1.7 h
same,EC50,[30],7.94 nM
same,bioavailability,[31],56%
CC(C)Oc1ncc(-c2nc(-c3cccc4c3OCCNC4CCCC(=O)O)no2)cc1Cl (stereo in doubt; 7),fold change (FC),Hepatocyte [32],32
same,fold change (FC),Hepatocyte [33],8
same,fold change (FC),Rattus norvegicus [34],1
same,fold change (FC),Rattus norvegicus [35],1
